In the library only some 2.5% were active in any assay of this set; here they are far more common.
PRMT1 FP inh: inhibitors of human PRMT1; recombinant PRMT1, activity-based probe fluorescence polarization; inhibition, % at 2.79 µM; 370,000 compounds, 1.3% hits; Q99873;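 active means inhibition above about 21% made by adding two undisclosed values, limit read from the data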
Target sequence (Q99873 whole entry, looked up): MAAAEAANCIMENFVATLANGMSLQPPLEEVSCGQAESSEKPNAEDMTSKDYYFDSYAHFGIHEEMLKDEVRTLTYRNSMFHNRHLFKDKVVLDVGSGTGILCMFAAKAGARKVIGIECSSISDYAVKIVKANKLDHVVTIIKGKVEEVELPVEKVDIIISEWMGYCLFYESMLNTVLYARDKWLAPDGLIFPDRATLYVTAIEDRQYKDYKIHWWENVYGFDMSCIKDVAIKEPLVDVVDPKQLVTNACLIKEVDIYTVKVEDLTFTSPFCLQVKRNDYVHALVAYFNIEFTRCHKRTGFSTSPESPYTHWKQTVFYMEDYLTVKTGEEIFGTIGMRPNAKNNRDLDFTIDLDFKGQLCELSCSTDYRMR
GSTO1 inh: blocks human GSTO1 in RBBP9 counter-screen | AID 1974 | recombinant GSTO1, activity-based probe fluorescence polarization | inhibition, % at 5.96 µM | P78417 | 300,000 compounds, 1.1% hits;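 active means inhibition above the campaign mean inhibition plus 3 SD, cut at about 35% in these data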;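 further: 0% = GSTO1-1 with DMSO and 100% = wells lacking GSTO1-1 enzyme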
Target sequence (P78417 whole entry, looked up): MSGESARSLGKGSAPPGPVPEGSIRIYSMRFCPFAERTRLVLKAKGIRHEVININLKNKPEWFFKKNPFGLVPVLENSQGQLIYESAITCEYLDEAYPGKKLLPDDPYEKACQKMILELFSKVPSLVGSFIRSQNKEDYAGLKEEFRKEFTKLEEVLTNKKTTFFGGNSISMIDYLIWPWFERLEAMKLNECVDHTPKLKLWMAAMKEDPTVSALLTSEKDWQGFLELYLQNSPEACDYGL
TDP2 absorb: TDP2 (human) inhibition, absorbance primary screen | AID 720702 | recombinant TDP2, T5PNP hydrolysis, p-nitrophenol absorbance 415 nm | inhibition, % at 12.8 µM | 370,000 compounds, 0.34% hits;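 active means inhibition above the mean of all tested compounds plus 3 SD, set per campaign, cut at about 25% in these data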;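 further: 0% = DMSO with enzyme and 100% = buffer with substrate but no TDP2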
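Assay system: recombinant human TDP2 / Reagent: T5PNP substrate at 5 mM, a TopII-DNA adduct mimic / Measured by: epi absorbance from released p-nitrophenol / Evaluation: % inhibition relative to enzyme-containing and enzyme-free wells / Control set: enzyme-free and DMSO wells / Replicates: each compound tested once, singlicate / Schedule: enzyme reaction with compound for 2 h at 37 °C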
eLon inh: E. coli protease La inhibition; P0A9M0; purified E. coli Lon protease, fluorescence polarization; inhibition, % at 7.94 µM; 360,000 compounds, 0.42% hits; AID 602123; in the data active means inhibition above about 13%, passing the limit was not always enough;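 further: 0% = enzyme with probe and DMSO and 100% = no enzyme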
PAD4 inh: blocks human protein arginine deiminase 4; AID 485272; inhibition, % at 6.36 µM; Q9UM07; recombinant PAD4, RCA probe fluorescence polarization; 330,000 compounds, 0.41% hits;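 active means percent inhibition above a cutoff equal to the mean of all tested compounds plus 3 SD, cut at about 15% in these data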;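 further: 0% = PAD4 with RCA probe and DMSO and 100% = probe without PAD4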
PRMT1 confirm: PRMT1 (human) inhibition, FP confirmation | inhibition, % at 2.79 µM | 3,300 compounds, 42% hits | shares compounds with PRMT1 FP inh | recombinant His-PRMT1, activity-based probe fluorescence polarization;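 active means mean inhibition across replicates above the hit cutoff derived for the earlier primary screen, cut at about 22% in these data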
The depositor's hits bear a star; x = no result given; ! = repeats disagree.

SMILES	PRMT1 FP inh	GSTO1 inh	TDP2 absorb	eLon inh	PAD4 inh	PRMT1 confirm
CN(Cc1ccccc1)C(=O)OCc1cn(Cc2ccccc2)nn1	-2	x	7	x	x	x
O=C(O)CCN1C(=O)/C(=C2\C(=O)N(Cc3ccccc3Cl)c3ccccc32)SC1=S	0	x	1	10	x	x
CCn1cc(C(=O)NC(C)C23CC4CC(CC(C4)C2)C3)cn1 (centres undefined)	2	-1	1	-13	1	x
CC(C)(C)c1cc(C(=S)N2CCN(CCO)CC2)cc(C(C)(C)C)c1O	27*	2	-6	4	0	19
Cc1cccc(/N=C/c2sc3ccccc3c2O)n1	37*	-37	-3	-46	-13	15
COc1ccc(C2CC(=O)N3CN(c4ccc(C)c(Cl)c4)CSC3=C2C#N)cc1 (centres undefined)	44*	2	-6	-10	4	59*
Cc1c(Cc2ccc3c(c2)OCO3)sc(NC(=O)C2CC2)c1C(N)=O	30*	7	0	1	0	8
COc1cccc(CNC(=O)C2CCC(=O)N(C3CC3)C2)c1OC (centres undefined)	-8	x	-20	-4	x	x
COc1ccc(C2=Nc3ccccc3N(C(=O)c3ccncc3)C2C(=O)NC(C)C)cc1 (centres undefined)	-6	x	-5	x	x	x
CN(C)C(=S)Nc1ccc([N+](=O)[O-])cc1	-3	5	6	9	-2	x
Cc1ccc(NC(=O)c2nc(S(=O)(=O)Cc3ccccc3)ncc2Cl)cc1	38*	-13	-8	-2	-7	23*
C[C@@H]1CCCN1c1cccc2c1S(=O)(=O)N(C1CC1)CCCO2	5	x	-6	x	x	x
O=C1NC(=O)/C(=C/c2cc3c(cc2Br)OCO3)S1	1	-7	9	8	2	x
COC(=O)[C@]12C[C@H](CC(=O)NCCCCc3ccccc3)C(=O)N(Cc3ccc(Cl)cc3Cl)C1=C[C@H](C(C)(C)C)O[C@@H]2C	7	x	-2	x	x	x
Cc1ccc(-c2cccc(NC(=O)C3C4C=CC(C4)C3C(=O)O)c2)o1 (centres undefined)	54*	6	-12	-6	-8	-2
Cc1ccc(S(=O)(=O)N2CCN(C(=O)c3cccn3C)CC2)cc1	-4	x	12	x	x	x
Cc1cc(N2CCOCC2)n2nc(C)c(-c3ccccc3Cl)c2n1	-3	x	-2	-4	x	x
CCC(C)NC(=O)C1CCN(S(=O)(=O)c2ccc3[nH]c(=O)oc3c2)CC1 (centres undefined)	5	x	5	x	x	x
C/C(=N\NC(=O)c1ccccc1O)c1cccc(NC(=O)c2ccccc2)c1	-2	5	1	-1	-5	x
CCOC(=O)NC1c2ccccc2Oc2ccccc21	7	12	2	-4	-2	x
Cc1c(Cl)cccc1NC(=O)Nc1cc(C(C)(C)C)on1	-1	-3	-1	2	5	x
CC1CCN(C2CC(=O)N(c3ccccc3)C2=O)CC1 (centres undefined)	81*	-3	-7	-3	5	4
Cc1nc2sc(C(c3ccco3)N3CCN(c4cccc(Cl)c4)CC3)c(O)n2n1 (centres undefined)	65*	2	-16	-7	-2	1
O=C(CCN1Cc2ccccc2C1)c1ccc2c(c1)OCCO2	26*	-4	-2	-11	-5	22*
COc1ccc(NC(=O)CSc2nnc(-c3cc(C)[nH]n3)n2N)cc1	2	0	-2	-2	3	x
SMILES	PRMT1 FP inh	GSTO1 inh	TDP2 absorb	eLon inh	PAD4 inh	PRMT1 confirm
CCCC1CCC2(CC1)CCC2OC(=S)Nc1cccc(Cl)c1 (centres undefined)	0	x	-6	x	x	x
COc1cccc(NC(=O)CN(C)C(=O)c2cc(-c3ccc(C)o3)nc3ccccc23)c1	51*	x	-6	-2	1	12
COc1ccc(-c2nc3c(s2)CN(S(C)(=O)=O)CC3)cc1OC	35*	x	-7	-3	x	4
COc1ccc(CN2C(=O)Cc3c2nc(N)c2c(N)nc(N4CCOCC4)c(C#N)c32)cc1	25*	10	0	-15	-6	13
CCC(Oc1ccc(Br)cc1Cl)C(=O)Nc1nnc(C2CC2)s1 (centres undefined)	-2	-99	17	1	3	x
COc1ccc(CCNC2CC(=O)N(CCc3ccc(OC)c(OC)c3)C2=O)cc1OC (centres undefined)	54*	x	2	-6	x	1
COc1ccc(N2C(=O)CSC23C(=O)Nc2ccccc23)cc1OC (centres undefined)	0	-3	1	-6	7	x
COc1ccc(NC(=O)c2ccc(NC(=O)CN3CCN(c4ccc(O)cc4)CC3)cc2)cc1	34*	x	-23	-6	x	7
O=C(NCc1cccc(Cl)c1)O[C@H]1CC[C@@]23CCCN2C(=O)CCC[C@H]3C1	-2	x	-4	x	x	x
COC(=O)[C@]12C[C@H](CC(=O)N3CCN(C(=O)c4ccco4)CC3)C(=O)N(Cc3ccc(Cl)cc3Cl)C1=C[C@H](C1CCCC1)O[C@@H]2C	3	x	-1	x	x	x
CC1CCCN(S(=O)(=O)c2ccc3[nH]c4c(c3c2)CCCC4)C1 (centres undefined)	-3	3	7	-3	4	x
O=[N+]([O-])c1ccccc1-c1ccc(C(=S)N2CCCC2)o1	39*	5	6	2	-2	8
COc1cc(C2Nc3cccc4cccc(c34)N2)ccc1O	7	31	15	-4	-5	x
CC(C(=O)NC1C(=O)N2C(C(=O)O)=C(CSc3nnnn3C)CSC12)n1cc(Cl)cn1 (centres undefined)	30*	-1	-14	1	-4	9
COc1ccc(-c2nc(CSCC(=O)N3CCN(C)CC3)c(C)o2)cc1OC	-5	-2	-12	-3	2	x
NNS(=O)(=O)c1ccc(N2CCCC2=O)c([N+](=O)[O-])c1	82*	-3	3	-3	0	55*
CCN1CCN(C(=S)c2ccc(SC)cc2)CC1	32*	1	3	0	0	19
COc1ccccc1N(C)S(=O)(=O)c1ccc(C)c(C(=O)Nc2nccs2)c1	2	4	7	-3	-1	x
COC(=O)c1ccc(CSc2n[nH]c(=S)s2)o1	27*	-4	-5	-20	1	-1
CCOC(=O)N1CCN(C(=O)C[C@@H]2C(=O)N3CCCC4=C3[C@@]2(C(=O)OCC)CCC4)CC1	-2	x	-1	x	x	x
COc1cc(OC)c(C2CC(=O)N3CN(c4ccccc4C)CSC3=C2C#N)cc1OC (centres undefined)	29*	36*	-3	x	-21	80*
